Assay outcomes as filed in PubChem BioAssay.
RGS4 pot = potentiators or activators of RGS4; HEK293 M3R/inducible RGS4, carbachol calcium flux Fluo4; hits give low values; B-score at 10 µM; 310,000 tested, 0.92% active;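 active = B-score of the integrated calcium signal more than 4 SD below the library mean, with starting fluorescence not abnormally high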;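 note: negative B-score means reduced calcium response which marks RGS4 activation or potentiation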
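Test system: HEK293 cells with stable M3R and inducible RGS4; also added: carbachol at ECmax as muscarinic agonist stimulus; schedule: dye loading 30 min 37 °C, buffer rest 30 min RT; technique: kinetic calcium fluorescence imaging with Fluo4-AM dye, 2 µM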
MrgX1 ag = human MrgX1 receptor agonism, primary screen | Q96LB2 | MrgX1-HEK293 cells, Fluo-4 calcium fluorescence, agonist mode; hits give high values | B-score at 10 µM | 310,000 tested, 0.44% active;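 active = calcium response B-score plate-corrected fluorescence ratio at least 3 library SD, with starting fluorescence B-score inside 5 SD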
Target sequence (Q96LB2 whole entry, looked up): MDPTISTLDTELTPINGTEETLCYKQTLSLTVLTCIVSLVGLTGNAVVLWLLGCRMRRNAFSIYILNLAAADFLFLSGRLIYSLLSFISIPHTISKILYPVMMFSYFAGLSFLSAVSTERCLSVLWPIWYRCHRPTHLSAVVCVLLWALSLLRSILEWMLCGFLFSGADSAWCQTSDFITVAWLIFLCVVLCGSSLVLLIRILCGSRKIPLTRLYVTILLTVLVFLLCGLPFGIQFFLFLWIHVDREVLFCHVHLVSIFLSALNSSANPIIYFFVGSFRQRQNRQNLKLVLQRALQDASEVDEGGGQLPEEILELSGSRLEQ
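Material: MrgX1-expressing HEK293 cells / Dosing: compound as first of three additions / Incubation: overnight seeding, then 1 h dark dye loading / Signal: Fluo-4 NW calcium fluorescence / Evaluation: B-scored fluorescence response ratio / Benchmarks: positive and negative control wells on each plate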
MrgX1 allo act = allosterically activates human MrgX1 receptor signaling. Q96LB2. MrgX1-HEK293, Fluo-4 calcium flux, FDSS; hits give high values. B-score at 10 µM. 310,000 tested, 0.63% active. AID 588675;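 active = plate-corrected calcium response at least 3 library SD above typical, normal starting fluorescence, not activating the receptor alone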;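 note: compound read alongside a low EC10 to EC30 dose of BAM8-22 agonist; peak minus trough fluorescence over baseline measured at the second addition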
RGS4 inh = inhibitors of human RGS4; P49798; HEK293 M3R/RGS4 inducible, Fluo-4 calcium flux; hits give high values; triggered by carbachol at its EC20; B-score at 10 µM; 310,000 tested, 0.45% active;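 active = B-score, a plate-corrected calcium signal, over three deviations above library mean, with baseline fluorescence within five deviations of library mean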;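 note: RGS4 expression induced by doxycycline in cells with stable M3 receptor; B-score is computed from the integrated fluorescence ratio over baseline after carbachol; higher B-score means a larger calcium signal and so more RGS4 inhibition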
Target sequence (P49798 whole entry, looked up): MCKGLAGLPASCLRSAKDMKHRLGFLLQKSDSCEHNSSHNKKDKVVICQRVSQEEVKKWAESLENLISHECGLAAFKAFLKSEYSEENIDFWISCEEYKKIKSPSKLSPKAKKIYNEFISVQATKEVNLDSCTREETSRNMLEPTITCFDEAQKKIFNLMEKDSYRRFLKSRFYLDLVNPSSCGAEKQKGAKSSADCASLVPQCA
MrgX1 antagonist = human MrgX1 receptor antagonism, primary screen | MRGX1-HEK293 calcium flux, Fluo-4, BAM8-22 antagonism; hits give low values | B-score at 10 µM | Q96LB2 | 310,000 tested, 1.3% active | AID 588676;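 active = calcium-response B-score plate-corrected more than 3 library SD below zero, starting fluorescence within 5 deviations, no agonist response on first addition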;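 note: peak minus trough fluorescence over baseline after final BAM8-22 challenge near maximal dose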
MrgX1 antag conf = confirmation of human MrgX1 receptor antagonists | shares compounds with MrgX1 antagonist | MrgX1-HEK293, BAM8-22 calcium flux, Fluo-4; hits give low values | remaining BAM8-22 calcium response % of control (hits give low values), % at 10 µM | 2,300 tested, 19% active | AID 602420;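 active = remaining agonist calcium response no higher than 100% minus 3 SD of agonist-only control wells, with starting fluorescence near control levels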;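 note: agonist BAM8-22 given at a near maximal EC90 to ECmax level; peak minus minimum fluorescence divided by baseline after agonist addition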
HEK293 Ca flux = activity in parental HEK293 cells lacking MrgX1; shares compounds with MrgX1 antagonist; Fluo-4 calcium fluorescence, FDSS; fluorescence ratio F(max-min)/F0 at 10 µM; 4,000 tested, 2% active;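 active = duplicate-averaged calcium fluorescence ratio at least three times the standard deviation of buffer wells, a nonspecific response in parental cells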
HEK293 Ca counter = MrgX1 allosteric activator counter-screen hit in parental HEK293 cells; AID 624114; 4,000 tested, 0.4% active; fluorescence ratio F(max-min)/F0 at 10 µM; shares compounds with MrgX1 antagonist; parental HEK293 calcium flux, Fluo-4 fluorescence ratio; hits give high values;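 active = calcium fluorescence ratio, averaged over duplicates, at least 3 SD of the buffer-well ratio, meaning a nonspecific response in receptor-free cells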;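 note: untransfected parental HEK293 lacking MrgX1 used as counterscreen for MrgX1 allosteric activators; fluorescence change taken during the second addition on a kinetic imager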
HEK293 Ca cntr2 = counter-screen for MrgX1 activators: effect in parental HEK293 cells; shares compounds with MrgX1 antagonist; Fluo-4 calcium fluorescence (FDSS); hits give high values; fluorescence ratio F(max-min)/F0 at 10 µM; 4,000 tested, 8.7% active; AID 624115;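 active = calcium fluorescence ratio at least three times the spread of buffer wells, meaning a non-specific response in parental cells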
A number is an active result; - = inactive; . = no result shown; ! = not active in a repeat. The list is not random: actives were taken first. Their share in the collection is about 3.5%.

SMILES	RGS4 pot	MrgX1 ag	MrgX1 allo act	RGS4 inh	MrgX1 antagonist	MrgX1 antag conf	HEK293 Ca flux	HEK293 Ca counter	HEK293 Ca cntr2
COc1cc(C2C3=C(CC(C)(C)CC3=O)Nc3ccccc3N2C(C)=O)cc(OC)c1OC (stereo unspecified)	-	-	-	-	-	.	.	.	.
O=C(Nc1ccncc1)c1cncc(Br)c1	-	-	-	-	-5.45	-	-	-	-
CCOC(=O)c1c(Nc2nc(C)c(C(=O)NC)s2)sc(C)c1C	-	-	-	-	-	.	.	.	.
N#Cc1c(OCC(=O)c2ccccc2)nc2c(c1-c1ccco1)CCc1ccccc1-2	-	-	-	-	-	.	.	.	.
CCn1cc(C(=O)NCCCN(CC(C)C)CC(C)C)c(=O)c2cc(S(=O)(=O)N(C)C3CCCCC3)ccc21	-	-	-	-	-	.	.	.	.
COC(=O)c1ccc(/C=C(/NC(=O)c2ccccc2)C(=O)N2CCOCC2)cc1	-	-	-	-	-	.	.	.	.
O=C(CN(CC1CCCO1)C(=O)c1nsc(Cl)c1Cl)NC1CCCC1 (stereo unspecified)	-	-	-	-	-	.	.	.	.
CC(C)(C)c1ccc(S(=O)(=O)N2CCC(c3nc4ccc(Cl)cc4[nH]3)CC2)cc1	-	-	-	-	-6	-	-	-	-
O=C1Nc2ccccc2/C1=C/c1cccnc1	-	-	-	-	-	.	.	.	.
CCOC(=O)c1ccccc1NC(=O)COC(=O)C1CCN(S(=O)(=O)c2ccccc2C(=O)OC)CC1	-	-	-	-	-11	-	-	-	-
COc1cccc(CN(C)C(=O)c2cc(COc3ccc4ncccc4c3)on2)c1	-	-	-	-	-6.63	69.2%	-	-	-
O=C(O)c1ccccc1C(=O)Nc1cccc([N+](=O)[O-])c1	-	-	-	-	-	.	.	.	.
CCn1c(=O)c2sccc2n(Cc2ccccc2)c1=O	-	-	-	-	-	.	.	.	.
O=C(NC1CCCC1)C(c1ccccn1)N(C(=O)c1csnn1)c1ccccc1F (stereo unspecified)	-	-	-	-	-	.	.	.	.
O=C(NC1CCCN(Cc2ccc(Cl)cc2)C1)c1ccnc(Cl)c1 (stereo unspecified)	-	-	-	-	-	.	.	.	.
Cc1cc2cc3c(cc2nc1SCc1ccccn1)OCCO3	-	-	-	-	-6.5	-	-	-	-
O=C(O)c1cc(-c2ccc(Cl)s2)[nH]n1	-	-	-	-	-	.	.	.	.
Cc1ccc(N(CC2CO2)S(=O)(=O)c2ccc(C)cc2)cc1 (stereo unspecified)	-	-	-	-	-	.	.	.	.
CC(C)NC(=S)N1CCN(c2ncccn2)CC1	-	-	-	-	-	.	.	.	.
CCN1CCc2nc(NC(=O)CC(c3ccccc3)c3ccccc3)sc2C1	-	-	-	-	-	.	.	.	.
COc1ccc(S(=O)(=O)N2CCN(C(=O)c3ccc(C)o3)CC2)cc1	-	-	-	-	-	.	.	.	.
Cn1c(N2CCOCC2)c(C#N)c2ccccc21	-	-	-	-	-	.	.	.	.
CCOC(=O)c1sc(NC(=O)CSc2nc3c(cc2C#N)CCCCCC3)c(C#N)c1C	-	-	-	-	-	.	.	.	.
CCN(CC)CCN1C(=O)Cn2c(C)c(C)c3cccc1c32	-	-	-	-	-4.96!	-	-	-	-
COc1ccc(NC(=O)CSc2nc(N)c(NC(=O)c3cccs3)c(=O)[nH]2)cc1	-	-	-	-	-	.	.	.	.
SMILES	RGS4 pot	MrgX1 ag	MrgX1 allo act	RGS4 inh	MrgX1 antagonist	MrgX1 antag conf	HEK293 Ca flux	HEK293 Ca counter	HEK293 Ca cntr2
Cn1cc([C@@H]2C[C@H]3CN(Cc4cccc(Cl)c4)C(=O)[C@]34CCCN24)c2ccccc21	-	-	-	-	-5.22	-	-	-	-
COc1ccc(OCC(=O)Nc2ccccc2N2CCN(C)CC2)cc1	-	-	-	-	-	.	.	.	.
COc1ccccc1/C=C/C=N/Nc1cccc(C(=O)O)c1	-	-	-	-	-	.	.	.	.
Brc1ccccc1C1CC(c2ccccc2)=Nc2ccccc2N1 (stereo unspecified)	-	-	-	-	-	.	.	.	.
COc1ccccc1NC(=O)N1CCCC1C(=O)NCc1ccccc1 (stereo unspecified)	-	-	-	-	-5.69	-	-	-	-
COC(=O)c1cc(OC)c(OC)cc1NC(=S)N1CCCCC1	-	-	-	-	-6.76	-	-	-	-
Cc1nc(C)n(CC(C)C(=O)N2CCN(S(=O)(=O)c3ccccc3)CC2)n1 (stereo unspecified)	-	-	-	-	-	.	.	.	.
C/C(=C/c1ccccc1)C(=O)N1CCC(C)CC1	-	-	-	-	-	.	.	.	.
CC1CCCN(CCCOc2ccc(Br)cc2Cl)C1 (stereo unspecified)	-	-	-	-	-	.	.	.	.
CCCn1nnnc1SCC(=O)NCc1ccc(OC)cc1	-	-	-	-	-6.79	-	-	-	-
CN(C)c1ccc(/C=C/c2ccc3ccccc3n2)cc1	-	-	-	-	-6.87	-	0.547	-	-
C[C@H]1CN=C(Nc2ccccc2)N1CCCC1CCCCC1	-	-	-	-	-6.1	-	-	-	-
CCc1nc(N2CCOCC2)c(C#N)c2c1CCCC2	-	-	-	-	-	.	.	.	.
COc1ccc(OC)c(NC(=O)C23CC4CC(C2)CC(n2cnc(Br)n2)(C4)C3)c1	-	-	-	-	-5.25	-	-	-	-
O=C(CNS(=O)(=O)c1ccc(Br)cc1)NCc1cccnc1	-	-	-	-	-	.	.	.	.
O=C1c2ccccc2C(=O)N1CC(O)CN1CCOCC1 (stereo unspecified)	-	-	-	-	-5.21	-	-	-	-
COCCNC(=O)C(=O)NCC1OCCN1C(=O)c1ccc(Cl)cc1 (stereo unspecified)	-	-	-	-	-5.63	-	-	-	-
CCOCCCNC(=O)CN1C(=O)COc2ccc(S(=O)(=O)N3CC(C)CC(C)C3)cc21 (stereo unspecified)	-	-	-	-	-	.	.	.	.
C=CCSc1nc2sc3c(c2c(=O)n1-c1ccc(C)cc1)CCN(C)C3	-	-	-	-	-	.	.	.	.
CCOC(=O)C1CCCN(C(=O)CSCc2ccccc2)C1 (stereo unspecified)	-	-	-	-	-8.9	-	-	-	-
Cc1cc(NC(=O)CCCn2ccc([N+](=O)[O-])n2)n(Cc2ccc(F)cc2)n1	-	-	-	-	-	.	.	.	.
O=C(NC1CCCCC1)C(=S)N1CCOCC1	-	-	-	-	-5.4	-	-	-	-
